Legend:
Settings in all cases: in vivo
[1] = system: Cerebrum; experiment: Drug uptake in albino F344/DuCrlCrlj rat cerebrum at 5 mg/kg, po after 8 hrs by liquid scintillation counting; assay type: ADME, organism-based; design: dose 5 mg/kg, dosed compound name [14C]CS-1036, route oral
How it was run: (§1)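 Single oral [14C]CS-1036 at 5 mg/kg was given to male rats (159–167 g; n = 3). Cerebrum was collected after aortic bleeding at 1, 4, 8, 24, 72, 168 or 336 h, weighed, and homogenized in 2 volumes of saline. A 0.5 ml aliquot was solubilized in Soluene-350 and counted by LSC with external-standard correction. Results are in ng equivalent/g tissue from specific activity and sample weight.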

[2] = Drug uptake in albino F344/DuCrlCrlj rat fat at 5 mg/kg, po after 72 hrs by liquid scintillation counting; assay type: ADME, organism-based, Adipose tissue; design: dose 5 mg/kg, dosed compound name [14C]CS-1036, route oral
How it was run: (§2)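 Male F344/DuCrlCrlj rats (bought at 7 weeks, acclimatized 5–6 days; 159–167 g; n = 3 per time point) received a single oral dose of [14C]CS-1036 at 5 mg/kg. White adipose tissue was collected after abdominal aortic bleeding at 1, 4, 8, 24, 72, 168 or 336 h. Samples were counted by LSC with external-standard efficiency correction. Results were converted to ng equivalents per g from specific activity and sample weight.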

[3] = system: Lung; experiment: Drug uptake in albino F344/DuCrlCrlj rat lung assessed as ng equivalent of CS-1036 at 5 mg/kg, po after 168 hrs by liquid scintillation counting; assay type: ADME, organism-based; design: dose 5 mg/kg, dosed compound name [14C]CS-1036, route oral
[4] = system: Aorta; experiment: Drug uptake in albino F344/DuCrlCrlj rat aorta assessed as ng equivalent of CS-1036 at 5 mg/kg, po after 24 hrs by liquid scintillation counting; assay type: ADME, organism-based; design: dose 5 mg/kg, dosed compound name [14C]CS-1036, route oral
[5] = Drug uptake in albino F344/DuCrlCrlj rat thyroid gland assessed as ng equivalent of CS-1036 at 5 mg/kg, po after 168 hrs by liquid scintillation counting; assay type: ADME, organism-based; design: dose 5 mg/kg, dosed compound name [14C]CS-1036, route oral
[6] = system: Harderian gland; experiment: Drug uptake in albino F344/DuCrlCrlj rat harderian gland at 5 mg/kg, po after 1 hr by liquid scintillation counting; assay type: ADME, organism-based; design: dose 5 mg/kg, dosed compound name [14C]CS-1036, route oral
[7] = system: Harderian gland; experiment: Drug uptake in albino F344/DuCrlCrlj rat harderian gland at 5 mg/kg, po after 168 hrs by liquid scintillation counting; assay type: ADME, organism-based; design: dose 5 mg/kg, dosed compound name [14C]CS-1036, route oral
[8] = system: Cerebrum; experiment: Drug uptake in albino F344/DuCrlCrlj rat cerebrum at 5 mg/kg, po after 24 hrs by liquid scintillation counting; assay type: ADME, organism-based; design: dose 5 mg/kg, dosed compound name [14C]CS-1036, route oral; how it was run: as §1
[9] = system: Stomach; experiment: Drug uptake in albino F344/DuCrlCrlj rat stomach at 5 mg/kg, po after 4 hrs by liquid scintillation counting; assay type: ADME, organism-based; design: dose 5 mg/kg, dosed compound name [14C]CS-1036, route oral
[10] = system: Kidney; experiment: Drug uptake in albino F344/DuCrlCrlj rat kidney assessed as ng equivalent of CS-1036 at 5 mg/kg, po after 24 hrs by liquid scintillation counting; assay type: ADME, organism-based; design: dose 5 mg/kg, dosed compound name [14C]CS-1036, route oral
[11] = system: Aorta; experiment: Drug uptake in albino F344/DuCrlCrlj rat aorta at 5 mg/kg, po after 8 hrs by liquid scintillation counting; assay type: ADME, organism-based; design: dose 5 mg/kg, dosed compound name [14C]CS-1036, route oral
[12] = system: Cerebellum; experiment: Drug uptake in albino F344/DuCrlCrlj rat cerebellum at 5 mg/kg, po after 1 hr by liquid scintillation counting; assay type: ADME, organism-based; design: dose 5 mg/kg, dosed compound name [14C]CS-1036, route oral
[13] = system: Harderian gland; experiment: Drug uptake in albino F344/DuCrlCrlj rat harderian gland at 5 mg/kg, po after 8 hrs by liquid scintillation counting; assay type: ADME, organism-based; design: dose 5 mg/kg, dosed compound name [14C]CS-1036, route oral
[14] = system: Thymus; experiment: Drug uptake in albino F344/DuCrlCrlj rat thymus assessed as ng equivalent of CS-1036 at 5 mg/kg, po after 4 hrs by liquid scintillation counting; assay type: ADME, organism-based; design: dose 5 mg/kg, dosed compound name [14C]CS-1036, route oral
[15] = system: Blood; experiment: Drug uptake in albino F344/DuCrlCrlj rat blood at 5 mg/kg, po after 336 hrs by liquid scintillation counting; assay type: ADME, organism-based; design: dose 5 mg/kg, dosed compound name [14C]CS-1036, route oral
How it was run: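 Male F344/DuCrlCrlj rats (159–167 g; n = 3 per time point) received a single oral dose of [14C]CS-1036 at 5 mg/kg. Blood was taken from the abdominal aorta at 1, 4, 8, 24, 72, 168 and 336 h. Radioactivity was counted by LSC with external-standard efficiency correction. Results were converted to ng equivalent of CS-1036/ml using specific activity and sample volume, and reported as mean + S.D.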

[16] = system: Liver; experiment: Drug uptake in albino F344/DuCrlCrlj rat liver assessed as ng equivalent of CS-1036 at 5 mg/kg, po after 4 hrs by liquid scintillation counting; assay type: ADME, organism-based; design: dose 5 mg/kg, dosed compound name [14C]CS-1036, route oral
[17] = system: Harderian gland; experiment: Drug uptake in albino F344/DuCrlCrlj rat harderian gland assessed as ng equivalent of CS-1036 at 5 mg/kg, po after 336 hrs by liquid scintillation counting; assay type: ADME, organism-based; design: dose 5 mg/kg, dosed compound name [14C]CS-1036, route oral
[18] = system: Small intestine; experiment: Drug uptake in albino F344/DuCrlCrlj rat small intestine at 5 mg/kg, po after 336 hrs by liquid scintillation counting; assay type: ADME, organism-based; design: dose 5 mg/kg, dosed compound name [14C]CS-1036, route oral
[19] = system: Liver; experiment: Drug uptake in albino F344/DuCrlCrlj rat liver assessed as ng equivalent of CS-1036 at 5 mg/kg, po after 336 hrs by liquid scintillation counting; assay type: ADME, organism-based; design: dose 5 mg/kg, dosed compound name [14C]CS-1036, route oral
[20] = system: Plasma; experiment: Drug uptake in albino F344/DuCrlCrlj rat plasma assessed as ng equivalent of CS-1036 at 5 mg/kg, po after 4 hrs by liquid scintillation counting; assay type: ADME, organism-based; design: dose 5 mg/kg, dosed compound name [14C]CS-1036, route oral
[21] = Drug uptake in albino F344/DuCrlCrlj rat fat assessed as ng equivalent of CS-1036 at 5 mg/kg, po after 24 hrs by liquid scintillation counting; assay type: ADME, organism-based, Adipose tissue; design: dose 5 mg/kg, dosed compound name [14C]CS-1036, route oral; how it was run: as §2
[22] = Drug uptake in albino F344/DuCrlCrlj rat mandibular gland assessed as ng equivalent of CS-1036 at 5 mg/kg, po after 24 hrs by liquid scintillation counting; assay type: ADME, organism-based; design: dose 5 mg/kg, dosed compound name [14C]CS-1036, route oral
[23] = system: Thymus; experiment: Drug uptake in albino F344/DuCrlCrlj rat thymus assessed as ng equivalent of CS-1036 at 5 mg/kg, po after 8 hrs by liquid scintillation counting; assay type: ADME, organism-based; design: dose 5 mg/kg, dosed compound name [14C]CS-1036, route oral
[24] = system: Adrenal gland; experiment: Drug uptake in albino F344/DuCrlCrlj rat adrenal gland at 5 mg/kg, po after 168 hrs by liquid scintillation counting; assay type: ADME, organism-based; design: dose 5 mg/kg, dosed compound name [14C]CS-1036, route oral
[25] = system: Small intestine; experiment: Drug uptake in albino F344/DuCrlCrlj rat small intestine at 5 mg/kg, po after 24 hrs by liquid scintillation counting; assay type: ADME, organism-based; design: dose 5 mg/kg, dosed compound name [14C]CS-1036, route oral
[26] = system: Harderian gland; experiment: Drug uptake in albino F344/DuCrlCrlj rat harderian gland assessed as ng equivalent of CS-1036 at 5 mg/kg, po after 72 hrs by liquid scintillation counting; assay type: ADME, organism-based; design: dose 5 mg/kg, dosed compound name [14C]CS-1036, route oral
[27] = system: Plasma; experiment: Drug metabolism in albino F344/DuCrlCrlj rat plasma assessed as (2R,3R,4R)-2-(hydroxymethyl)pyrrolidine-3,4-diol formation at 10 mg/kg, po after 8 to 72 hrs by liquid scintillation counting; assay type: ADME, organism-based; design: dose 10 mg/kg, dosed compound name [14C]CS-1036, route oral
[28] = system: Cerebrum; experiment: Drug uptake in albino F344/DuCrlCrlj rat cerebrum at 5 mg/kg, po after 4 hrs by liquid scintillation counting; assay type: ADME, organism-based; design: dose 5 mg/kg, dosed compound name [14C]CS-1036, route oral; how it was run: as §1
[29] = system: Thymus; experiment: Drug uptake in albino F344/DuCrlCrlj rat thymus assessed as ng equivalent of CS-1036 at 5 mg/kg, po after 168 hrs by liquid scintillation counting; assay type: ADME, organism-based; design: dose 5 mg/kg, dosed compound name [14C]CS-1036, route oral
[30] = system: Heart; experiment: Drug uptake in albino F344/DuCrlCrlj rat heart assessed as ng equivalent of CS-1036 at 5 mg/kg, po after 4 hrs by liquid scintillation counting; assay type: ADME, organism-based; design: dose 5 mg/kg, dosed compound name [14C]CS-1036, route oral
[31] = system: Pancreas; experiment: Drug uptake in albino F344/DuCrlCrlj rat pancreas assessed as ng equivalent of CS-1036 at 5 mg/kg, po after 8 hrs by liquid scintillation counting; assay type: ADME, organism-based; design: dose 5 mg/kg, dosed compound name [14C]CS-1036, route oral
[32] = system: Lung; experiment: Drug uptake in albino F344/DuCrlCrlj rat lung assessed as ng equivalent of CS-1036 at 5 mg/kg, po after 4 hrs by liquid scintillation counting; assay type: ADME, organism-based; design: dose 5 mg/kg, dosed compound name [14C]CS-1036, route oral

C[C@H]1O[C@@H](O[C@H]2[C@H](O)[C@@H](O)[C@@H](O[14C@H]3[14C@H](O)[14CH2]N[14C@@H]3[14CH2]O)O[C@@H]2CO)[C@H](O)[C@@H](O)[C@@H]1O
Radiolabel recovery [1]: 9.08 ngequiv/g
Radiolabel recovery [2]: 194 ngequiv/g
Radiolabel recovery [3]: 8.2 ngequiv/g
Radiolabel recovery [4]: 8.4 ngequiv/g
Radiolabel recovery [5]: 29.9 ngequiv/g
Radiolabel recovery [6]: 30.2 ngequiv/g
Radiolabel recovery [7]: 17.1 ngequiv/g
Radiolabel recovery [8]: 19.3 ngequiv/g
Radiolabel recovery [9]: 129 ngequiv/g
Radiolabel recovery [10]: 16 ngequiv/g
Radiolabel recovery [11]: 57.3 ngequiv/g
Radiolabel recovery [12]: 9.35 ngequiv/g
Radiolabel recovery [13]: 55.9 ngequiv/g
Radiolabel recovery [14]: 2.8 ngequiv/g
Radiolabel recovery [15]: 5.27 ngequiv/ml
Radiolabel recovery [16]: 93 ngequiv/g
Radiolabel recovery [17]: 2.33 ngequiv/g
Radiolabel recovery [18]: 6.54 ngequiv/g
Radiolabel recovery [19]: 2.66 ngequiv/g
Radiolabel recovery [20]: 26.7 ngequiv/ml
Radiolabel recovery [21]: 21 ngequiv/g
Radiolabel recovery [22]: 9 ngequiv/g
Radiolabel recovery [23]: 47 ngequiv/g
Radiolabel recovery [24]: 78.9 ngequiv/g
Radiolabel recovery [25]: 94.4 ngequiv/g
Radiolabel recovery [26]: 67 ngequiv/g
Drug metabolism [27]: metabolite_detected
Radiolabel recovery [28]: 12.2 ngequiv/g
Radiolabel recovery [29]: 5.4 ngequiv/g
Radiolabel recovery [30]: 7 ngequiv/g
Radiolabel recovery [31]: 71 ngequiv/g
Radiolabel recovery [32]: 10.3 ngequiv/g

Reference: ChEMBL document CHEMBL3526002, “Tissue distribution and identification of radioactivity components at elimination phase after oral administration of [¹⁴C]CS-1036, an α-amylase inhibitor, to rats” (Drug Metab Dispos, 2013)
